In ChEMBL document CHEMBL1926567, “Triterpenoids as inhibitors of erythrocytic and liver stages of Plasmodium infections” (Bioorg Med Chem, 2011):
pIC50: −log10 of the molar value. The source made the active and inactive calls. The calls are words filed in the database; no cut-off is given here.

Columns and labels:
Plasmodium falciparum [1] = assay: Antimalarial activity against chloroquine-sensitive Plasmodium falciparum 3D7 infected in erythrocytes after 48 hrs by SYBR green 1-based fluorescence assay; assay type: functional, organism-based; conditions: 3D7, 48 h
Procedure, shortened: (§1)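 P. falciparum (3D7 or Dd2) grown in fresh human erythrocytes in RPMI 1640 with 25 mM HEPES, 6.8 mM hypoxanthine and 10% AlbuMAX II, at 37 °C under 5% O2, 3–5% CO2 and N2. Ring-stage cultures at 1% parasitaemia and 2% haematocrit were exposed in duplicate to 0.156–100 µg/mL (from DMSO stocks) for 48 h at 37 °C. SYBR Green I lysis buffer was then added for 1 h in the dark; fluorescence read at ex 485/em 535 nm. IC50 is the mean of three independent experiments.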

Plasmodium falciparum [2] = assay: Antimalarial activity against chloroquine-resistant Plasmodium falciparum Dd2 infected in erythrocytes after 48 hrs by SYBR green 1-based fluorescence assay; assay type: functional, organism-based; conditions: Dd2, 48 h; procedure, shortened: as §1
MCF7 = assay: Cytotoxicity against human MCF7 cells after 24 hrs by MTT assay; assay type: cell-based; conditions: MCF7, 24 h
Procedure, shortened: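 MCF-7 cells grown in RPMI 1640 with 10% heat-inactivated horse serum and 2 mM L-glutamine at 37 °C, 5% CO2. 2×10^4 cells/well exposed to increasing compound concentrations for 24 h. MTT added for 4 h, then 10% SDS overnight; OD at 550 nm (reference 630 nm). Percent growth inhibition calculated relative to cell and medium controls; IC50 given as mean ± SD of three experiments.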

[3] = Selectivity index, ratio of IC50 for human MCF7 cells to IC50 for chloroquine-sensitive Plasmodium falciparum 3D7; assay type: toxicity, cell-based; conditions: read-out: Ratio IC50
Procedure, shortened: (§2)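 MCF-7 cells were grown in RPMI 1640 with 10% heat-inactivated horse serum and 2 mM L-glutamine. Cells (2×10^4 per well) were exposed to increasing compound concentrations for 24 h at 37 °C, then given MTT for 4 h and SDS overnight; OD read at 550 nm (ref 630 nm). Growth-inhibition IC50 from three experiments.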

[4] = Selectivity index, ratio of IC50 for human MCF7 cells to IC50 for chloroquine-resistant Plasmodium falciparum Dd2; assay type: toxicity, cell-based; conditions: read-out: Ratio IC50; procedure, shortened: as §2
Plasmodium berghei [5] = assay: Antimalarial activity against liver stage of transgenic Plasmodium berghei expressing PbGFP-Luc-con infected in human HuH7 cells at 1 to 15 uM after 48 hrs by bioluminescence method; assay type: functional, organism-based; conditions: Huh-7
Procedure, shortened: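 Huh-7 human hepatoma cells (12×10^3/well) seeded the day before; compounds at 1, 5 and 15 uM added 1 h before sporozoites of luciferase-expressing P. berghei PbGFP-Luc_con, freshly dissected from infected female Anopheles stephensi salivary glands. Plates centrifuged 1700g for 5 min after sporozoite addition. Luminescence read 48 h post-infection versus DMSO controls. Primaquine positive control; three independent measurements.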

Huh-7 = assay: Cytotoxicity against human HuH7 cells at 15 uM by alamar blue fluorescence assay; assay type: cell-based; conditions: huh-7, 15 µM
Procedure, shortened: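 Huh-7 cells cultured in RPMI 1640 with 10% FCS and 10 mM HEPES pH 7 at 37 °C, 5% CO2. Cells seeded the day before, exposed to compounds (1, 5, 15 uM) and infected in parallel with the liver-stage assay. Viability read as AlamarBlue fluorescence (cell confluency), compared with DMSO controls; three independent measurements.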

Hepatocyte = assay: Cytotoxicity against mouse primary hepatocytes at 15 uM after 24 hrs by alamar blue fluorescence assay; assay type: cell-based
Procedure, shortened: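 Mouse primary hepatocytes incubated with compounds for 24 h, then with AlamarBlue-containing medium for 1 h before fluorescence reading. Signal normalized to cells treated with 500 μM H2O2 as positive control and compared with a DMSO control at the amount present in the highest drug concentration.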

Plasmodium berghei [6] = assay: Antimalarial activity against transgenic Plasmodium berghei expressing PbGFP-Luc-con infected in human HuH7 cells assessed as reduction of parasite motility at 15 uM by luciferase based assay; assay type: functional, organism-based; conditions: Huh-7
Plasmodium berghei [7] = assay: Antimalarial activity against transgenic Plasmodium berghei expressing PbGFP-Luc-con infected in human HuH7 cells assessed as reduction of parasite invasion at 15 uM by luciferase based assay; assay type: functional, organism-based; conditions: Huh-7
Plasmodium berghei [8] = assay: Antimalarial activity against transgenic Plasmodium berghei expressing PbGFP-Luc-con infected in human HuH7 cells assessed as reduction of intracellular liver stage development at 15 uM by luciferase based assay; assay type: functional, organism-based; conditions: Huh-7
Plasmodium falciparum [9] = assay: Ratio of balsaminol-F IC50 to compound IC50 for chloroquine-sensitive Plasmodium falciparum 3D7; assay type: functional
Plasmodium falciparum [10] = assay: Ratio of balsaminol-F IC50 to compound IC50 for chloroquine-resistant Plasmodium falciparum Dd2; assay type: functional

Compound	pIC50 (Plasmodium falciparum [1])	pIC50 (Plasmodium falciparum [2])	pIC50 (MCF7)	selectivity ratio [3]	selectivity ratio [4]	Activity (Plasmodium berghei [5])	Activity (Huh-7)	Activity (Hepatocyte)	Activity (Plasmodium berghei [6])	Activity (Plasmodium berghei [7])	Activity (Plasmodium berghei [8])	Ratio IC50 (Plasmodium falciparum [9])	Ratio IC50 (Plasmodium falciparum [10])
CC(C)=C[C@H](O)C[C@@H](C)[C@H]1CC[C@@]2(C)[C@@H]3[C@@H](O)C=C4[C@@H](CC[C@H](O)C4(C)C)[C@]3(C)CC[C@]12C (relative stereo) [BALSAMINOL F]	4.74	4.70	4.56	1.5	1.4	Active	Toxic	Toxic	inactive	inactive	Active	–	–
CC(C)=C[C@H](O)C[C@@H](C)[C@H]1CC[C@@]2(C)[C@@H]3[C@@H](O[C@@H]4O[C@H](CO)[C@@H](O)[C@@H](O)[C@H]4O)C=C4[C@@H](CC[C@H](O)C4(C)C)[C@]3(C)CC[C@]12C (relative stereo) [BALSAMINOSIDE B]	5.54	5.20	4.85	4.8	2.3	Active	Toxic	Toxic	inactive	inactive	Active	–	–
CC(C)=C[C@H](O)C[C@@H](C)[C@H]1CC[C@@]2(C)[C@@H]3[C@@H](O[C@@H]4O[C@H](CO)[C@@H](O)[C@H](O)[C@H]4O)C=C4[C@@H](CC[C@H](O)C4(C)C)[C@]3(C)CC[C@]12C [BALSAMINOSIDE C]	5.47	5.14	4.62	7	3.3	Active	–	–	–	–	–	–	–
CO[C@H]1C=C2[C@@H](CC[C@H](O)C2(C)C)[C@]2(C)CC[C@]3(C)[C@@H]([C@H](C)CC(C=C(C)C)O[C@@H]4O[C@H](CO)[C@@H](O)[C@H](O)[C@H]4O)CC[C@@]3(C)[C@H]12 (some centres not stated) [KUGUAGLYCOSIDE A]	5.41	5.33	4.87	3.5	2.9	–	–	–	–	–	–	–	–
CC(=O)O[C@H]1C=C2[C@@H](CC[C@H](OC(C)=O)C2(C)C)[C@]2(C)CC[C@]3(C)[C@@H]([C@H](C)C[C@H](C=C(C)C)OC(C)=O)CC[C@@]3(C)[C@H]12 [TRIACETYLBALSAMINOL F]	6.10	6.40	< 3.88	> 162	> 343	Active	Non-toxic	Non-toxic	inactive	inactive	Active	22.5	50
CC(C)=C[C@@H](C[C@@H](C)[C@H]1CC[C@@]2(C)[C@@H]3[C@@H](OC(=O)c4ccccc4)C=C4[C@@H](CC[C@H](OC(=O)c5ccccc5)C4(C)C)[C@]3(C)CC[C@]12C)OC(=O)c1ccccc1 [TRIBENZOYLBALSAMINOL F]	4.24	4.16	< 3.88	> 2.3	> 2	Active	–	–	–	–	–	–	–
